Experimental data reported in ChEMBL document CHEMBL1126642, “N-(1-methyl-5-indolyl)-N'-(3-pyridyl)urea hydrochloride: the first selective 5-HT1C receptor antagonist” (J Med Chem, 1993).

Columns and labels:
[1] = target: T1, 5-hydroxytryptamine receptor 2C (Rattus norvegicus) (UniProt P08909); assay: Binding affinity towards rat 5-hydroxytryptamine 1C receptor using [3H]mesulergine as radioligand expressed in 293 cells; format: cell-based; conditions: HEK293
T1 sequence (whole entry): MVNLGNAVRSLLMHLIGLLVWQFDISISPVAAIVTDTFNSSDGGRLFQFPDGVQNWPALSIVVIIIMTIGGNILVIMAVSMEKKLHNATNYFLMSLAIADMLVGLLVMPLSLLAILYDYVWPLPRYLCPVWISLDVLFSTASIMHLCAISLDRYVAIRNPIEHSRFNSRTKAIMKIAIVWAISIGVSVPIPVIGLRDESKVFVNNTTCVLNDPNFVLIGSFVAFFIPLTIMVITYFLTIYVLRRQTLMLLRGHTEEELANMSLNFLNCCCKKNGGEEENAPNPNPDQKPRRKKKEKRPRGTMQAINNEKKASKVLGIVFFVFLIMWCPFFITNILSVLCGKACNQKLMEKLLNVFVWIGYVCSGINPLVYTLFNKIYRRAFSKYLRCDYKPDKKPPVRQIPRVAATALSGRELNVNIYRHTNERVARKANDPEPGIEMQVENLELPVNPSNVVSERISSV
Summary of the method: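 Cloned rat 5-HT1C receptor expressed in 293 cells, labelled with [3H]mesulergine. Values are means ± SEM of n = 3 determinations.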

[2] = Selectivity ratio is Ki value of 5-HT2 receptor to that of 5-HT1c receptor
Summary of the method: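 Ratio of Ki at 5-HT2 ([3H]ketanserin, rat frontal cortex) to Ki at 5-HT1C ([3H]mesulergine, rat clone in 293 cells). Each Ki is a mean of n = 3 determinations.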

pK1 [1] | Selectivity [2] | SMILES
< 5.3 | – | Cn1ccc2cccc(NC(=O)Nc3ccccc3)c21
6.49 | > 19 | Cn1ccc2c(NC(=O)Nc3ccccn3)cccc21
7.18 | 45 | Cn1ccc2c(NC(=O)Nc3ccncc3)cccc21
